Experimental data as given in ChEMBL document CHEMBL5380801, “Development of Substituted Phenyl Dihydrouracil as the Novel Achiral Cereblon Ligands for Targeted Protein Degradation” (J Med Chem, 2023).
Calls of active or inactive are those of the source. No cut-off for these calls is given here.

Tests used:
[1] = target: Protein cereblon/DNA damage-binding protein 1 (Homo sapiens, UniProt Q96SW2); assay: Binding affinity to recombinant human CRBN/DDB1 assessed as dissociation constant incubated for 20 mins by fluorescence polarization assay; type: protein assay
Sequence of Protein cereblon/DNA damage-binding protein 1 (Q96SW2 whole entry): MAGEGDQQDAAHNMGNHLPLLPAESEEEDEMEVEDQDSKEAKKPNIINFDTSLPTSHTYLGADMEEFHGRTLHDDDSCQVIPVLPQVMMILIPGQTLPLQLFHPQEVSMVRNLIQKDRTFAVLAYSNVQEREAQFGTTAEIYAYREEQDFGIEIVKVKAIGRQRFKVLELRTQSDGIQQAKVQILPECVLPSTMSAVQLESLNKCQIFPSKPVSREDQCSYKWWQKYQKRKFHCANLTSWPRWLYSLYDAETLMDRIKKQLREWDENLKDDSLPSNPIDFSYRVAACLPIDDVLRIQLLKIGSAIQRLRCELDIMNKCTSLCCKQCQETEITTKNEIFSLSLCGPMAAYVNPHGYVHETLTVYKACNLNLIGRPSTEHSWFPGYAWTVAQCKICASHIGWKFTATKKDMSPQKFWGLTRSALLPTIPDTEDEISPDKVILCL
Sequence of Protein cereblon/DNA damage-binding protein 1 (Q16531 whole entry, further chain): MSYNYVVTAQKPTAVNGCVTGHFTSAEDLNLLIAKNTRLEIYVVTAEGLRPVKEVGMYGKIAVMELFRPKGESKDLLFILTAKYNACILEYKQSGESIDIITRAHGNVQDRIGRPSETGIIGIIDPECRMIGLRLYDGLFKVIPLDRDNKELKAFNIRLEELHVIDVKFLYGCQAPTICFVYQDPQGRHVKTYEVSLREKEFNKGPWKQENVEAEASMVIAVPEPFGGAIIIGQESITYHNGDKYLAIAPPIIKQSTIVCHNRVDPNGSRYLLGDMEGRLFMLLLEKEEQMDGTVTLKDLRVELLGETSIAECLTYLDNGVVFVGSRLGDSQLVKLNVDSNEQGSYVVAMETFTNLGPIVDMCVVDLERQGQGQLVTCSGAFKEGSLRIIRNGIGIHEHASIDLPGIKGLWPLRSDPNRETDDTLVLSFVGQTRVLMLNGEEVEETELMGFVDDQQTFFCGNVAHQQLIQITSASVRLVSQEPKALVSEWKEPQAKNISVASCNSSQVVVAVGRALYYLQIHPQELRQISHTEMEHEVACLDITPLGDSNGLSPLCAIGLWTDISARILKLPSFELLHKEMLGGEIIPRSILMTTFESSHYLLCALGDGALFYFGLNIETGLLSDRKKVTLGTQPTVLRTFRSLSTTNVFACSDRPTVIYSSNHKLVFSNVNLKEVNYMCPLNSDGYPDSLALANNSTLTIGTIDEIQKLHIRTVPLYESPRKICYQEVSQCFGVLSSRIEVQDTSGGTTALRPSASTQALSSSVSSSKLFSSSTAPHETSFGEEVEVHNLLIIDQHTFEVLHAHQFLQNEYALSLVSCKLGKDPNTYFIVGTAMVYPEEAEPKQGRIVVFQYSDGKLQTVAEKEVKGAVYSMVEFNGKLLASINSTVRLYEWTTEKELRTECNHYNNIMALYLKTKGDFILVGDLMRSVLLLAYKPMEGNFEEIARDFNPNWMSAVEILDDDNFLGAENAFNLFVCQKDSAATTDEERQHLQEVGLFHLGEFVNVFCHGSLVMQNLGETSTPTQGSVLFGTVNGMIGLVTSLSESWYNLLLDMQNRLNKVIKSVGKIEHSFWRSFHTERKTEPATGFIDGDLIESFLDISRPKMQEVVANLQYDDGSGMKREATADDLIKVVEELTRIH

[2] = target: Cereblon/Ikaros (Homo sapiens) (UniProt Q96SW2+Q13422); assay: Protac activity at CRBN/IKZF1 in human MV4-11 cells assessed as induction of IKZF1 degradation at 1 to 10 uM measured after 24 hrs by Western blot analysis; type: cell-based; conditions: dose 1-10 µM
[3] = target: Protein cereblon/Zinc finger protein Aiolos (Homo sapiens) (UniProt Q96SW2+Q9UKT9); assay: Protac activity at CRBN/IKZF3 in human MV4-11 cells assessed as induction of IKZF3 degradation at 1 to 10 uM measured after 24 hrs by Western blot analysis; type: cell-based; conditions: dose 1-10 µM
Sequence of Protein cereblon/Zinc finger protein Aiolos (Homo sapiens) (Q96SW2 whole entry, looked up): as the sequence (Q96SW2 whole entry) above
Sequence of Protein cereblon/Zinc finger protein Aiolos (Homo sapiens) (Q9UKT9 whole entry, looked up): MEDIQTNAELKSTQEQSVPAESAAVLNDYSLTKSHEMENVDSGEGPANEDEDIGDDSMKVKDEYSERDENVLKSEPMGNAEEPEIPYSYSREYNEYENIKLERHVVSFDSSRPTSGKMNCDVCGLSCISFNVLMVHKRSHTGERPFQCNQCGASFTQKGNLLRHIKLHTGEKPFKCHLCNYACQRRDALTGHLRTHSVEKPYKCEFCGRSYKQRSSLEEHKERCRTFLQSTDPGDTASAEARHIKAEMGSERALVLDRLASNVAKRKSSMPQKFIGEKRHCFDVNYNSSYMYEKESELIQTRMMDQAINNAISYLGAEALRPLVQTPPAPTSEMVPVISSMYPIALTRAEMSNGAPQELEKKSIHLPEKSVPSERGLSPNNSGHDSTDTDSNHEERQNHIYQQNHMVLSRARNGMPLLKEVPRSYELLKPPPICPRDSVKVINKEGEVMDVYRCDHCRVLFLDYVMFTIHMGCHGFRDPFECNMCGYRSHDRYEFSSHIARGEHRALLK

[4] = target: Protein cereblon/Eukaryotic peptide chain release factor GTP-binding subunit ERF3A (Homo sapiens) (UniProt Q96SW2+P15170); assay: Protac activity at CRBN/GSPT1 in human MV4-11 cells assessed as induction of GSPT1 degradation at 1 to 10 uM measured after 24 hrs by Western blot analysis; type: cell-based; conditions: dose 1-10 µM
Sequence of Protein cereblon/Eukaryotic peptide chain release factor GTP-binding subunit ERF3A (Homo sapiens) (P15170 whole entry, looked up): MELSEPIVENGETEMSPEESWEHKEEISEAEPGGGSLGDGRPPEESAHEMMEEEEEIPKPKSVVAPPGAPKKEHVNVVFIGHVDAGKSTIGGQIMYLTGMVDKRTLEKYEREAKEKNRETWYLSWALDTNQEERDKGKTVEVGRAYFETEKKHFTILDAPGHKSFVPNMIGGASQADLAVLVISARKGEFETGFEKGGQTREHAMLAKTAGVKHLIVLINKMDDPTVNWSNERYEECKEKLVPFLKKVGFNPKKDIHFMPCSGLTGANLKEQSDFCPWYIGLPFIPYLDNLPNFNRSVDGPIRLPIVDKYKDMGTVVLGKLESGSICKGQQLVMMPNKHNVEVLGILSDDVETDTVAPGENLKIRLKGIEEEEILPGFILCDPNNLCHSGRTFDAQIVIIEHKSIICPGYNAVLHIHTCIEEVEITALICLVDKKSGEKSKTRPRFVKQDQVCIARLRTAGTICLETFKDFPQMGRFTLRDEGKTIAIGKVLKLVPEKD
Sequence of Protein cereblon/Eukaryotic peptide chain release factor GTP-binding subunit ERF3A (Homo sapiens) (Q96SW2 whole entry, looked up): as the sequence (Q96SW2 whole entry) above

[5] = Stability in human liver microsomes assessed as parent compound remaining measured after 0.5 hrs in presence of NADPH by LC-MS/MS analysis; type: ADME, Microsome; conditions: read-out: Stability
Procedure, shortened: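 Human liver microsome incubation; percent parent remaining reported after 0.5 h.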

[6] = Stability in human plasma assessed as parent compound remaining measured after 4 hrs in presence of NADPH by LC-MS/MS analysis; type: ADME, cell-free; conditions: read-out: Stability
Procedure, shortened: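 Human plasma incubation; percent parent remaining reported after 4.0 h.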

[7] = Stability of the compound in HCl solution at pH 1.0 assessed as parent compound remaining at 100 uM measured after 24 hrs by HPLC analysis; type: physicochemical; conditions: read-out: Stability
Procedure, shortened: (§1)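 Incubated in buffer at the stated pH at 37 °C; percent parent remaining after 24 h. Ring-opening hydrolysis of the glutarimide or dihydrouracil monitored.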

[8] = Stability of the compound in potassium phosphate buffer at pH 7.4 assessed as parent compound remaining at 100 uM measured after 24 hrs by HPLC analysis; type: physicochemical; conditions: read-out: Stability; procedure, shortened: as §1
[9] = Stability of the compound in bicine buffer at pH 8.8 assessed as parent compound remaining at 100 uM measured after 24 hrs by HPLC analysis; type: physicochemical; conditions: read-out: Stability; procedure, shortened: as §1
[10] = Stability of the compound in bicine buffer at pH 8.8 assessed as parent compound remaining at 100 uM measured after 2 hrs by HPLC analysis; type: physicochemical; conditions: read-out: Stability
Procedure, shortened: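 Incubated in pH 8.8 buffer; percent parent remaining reported after 2 h.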

[11] = target: Protein cereblon/Bromodomain-containing protein 4 (Homo sapiens) (UniProt O60885+Q96SW2); assay: Protac activity at CRBN/BRD4 in human MV4-11 cells assessed as degradation of BRD4 at 0.01 to 1 uM incubated for 24 hrs; type: cell-based; conditions: dose 0.01-1 µM
Sequence of Protein cereblon/Bromodomain-containing protein 4 (Homo sapiens) (Q96SW2 whole entry, looked up, other chains not shown): as the sequence (Q96SW2 whole entry) above

MV4-11 [12] = assay: Antiproliferative activity at human MV4-11 cells assessed as reduction in cell viability at upto 100 uM measured after 72 hrs by Alamar blue dye based analysis; type: functional
Procedure, shortened: (§2)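 MV4;11 cells (RPMI1640, 10% FBS, 1% Pen/Strep, 37 °C, 5% CO2, used within 20 passages) seeded at 5000–10000 cells/well, then given DMSO or compound at the indicated doses for 72 h. AlamarBlue then added; fluorescence read at ex 530–560 nm, em 590 nm. Signal normalized to DMSO-treated cells; IC50 calculated.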

MV4-11 [13] = assay: Induction of apoptosis in human MV4-11 cells assessed as caspase 3 cleavage at 0.01 to 10 nM; type: functional, cell-based; conditions: MV4-11, dose upper 10.0 µM, in the assay text read “0.01 to 10 uM” for “0.01 to 10 nM”
Procedure, shortened: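 MV4;11 cells treated with the indicated concentrations for 24 h, or for the indicated times. […] Blocked in 5% BSA/TBST; anti-caspase 3 and anti-β-actin overnight in the cold, HRP secondary 1 h at room temperature; ECL detection of full-length and cleaved caspase 3.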

MV4-11 [14] = assay: Antiproliferative activity at human MV4-11 cells assessed as reduction in cell viability measured after 72 hrs by Alamar blue dye based analysis; type: functional; conditions: MV4-11, 72 h; procedure, shortened: as §2
MV4-11 [15] = assay: Induction of cell cycle arrest in human MV4-11 cells assessed as accumulation of cells at G1 phase at 0.01 to 10 uM incubated for 48 hrs by PI staining based flow cytometry analysis; type: functional; conditions: dose 0.01-10 µM
Procedure, shortened: (§3)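 Cell-cycle distribution determined by flow cytometry (Attune) in MV4;11 cells seeded in 6-well plates and treated with the indicated concentrations for 48 h.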

MV4-11 [16] = assay: Induction of cell cycle arrest in human MV4-11 cells assessed as decrease in accumulation of cells at S phase at 0.01 to 10 uM incubated for 48 hrs by PI staining based flow cytometry analysis; type: functional; conditions: dose 0.01-10 µM; procedure, shortened: as §3
MV4-11 [17] = assay: Induction of apoptosis in human MV4-11 cells assessed as viable cells at 10 uM measured after 48 hrs by Annexin V-FITC staining based flow cytometry (reference value: 98.7%); type: functional; conditions: read-out: Activity
MV4-11 [18] = assay: Induction of apoptosis in human MV4-11 cells assessed as viable cells at 1 uM measured after 48 hrs by Annexin V-FITC staining based flow cytometry (reference value: 98.7%); type: functional; conditions: read-out: Activity
MV4-11 [19] = assay: Induction of apoptosis in human MV4-11 cells assessed as viable cells at 0.1 uM measured after 48 hrs by Annexin V-FITC staining based flow cytometry (reference value: 98.7%); type: functional; conditions: read-out: Activity
MV4-11 [20] = assay: Induction of apoptosis in human MV4-11 cells assessed as viable cells at 0.01 uM measured after 48 hrs by Annexin V-FITC staining based flow cytometry (reference value: 98.7%); type: functional; conditions: read-out: Activity
MV4-11 [21] = assay: Induction of apoptosis in human MV4-11 cells assessed as early apoptotic cells at 10 uM measured after 48 hrs by Annexin V-FITC staining based flow cytometry (reference value: 0%); type: functional
MV4-11 [22] = assay: Induction of apoptosis in human MV4-11 cells assessed as early apoptotic cells at 1 uM measured after 48 hrs by Annexin V-FITC staining based flow cytometry (reference value: 0%); type: functional
MV4-11 [23] = assay: Induction of apoptosis in human MV4-11 cells assessed as early apoptotic cells at 0.1 uM measured after 48 hrs by Annexin V-FITC staining based flow cytometry (reference value: 0%); type: functional
MV4-11 [24] = assay: Induction of apoptosis in human MV4-11 cells assessed as early apoptotic cells at 0.01 uM measured after 48 hrs by Annexin V-FITC staining based flow cytometry (reference value: 0%); type: functional
MV4-11 [25] = assay: Induction of apoptosis in human MV4-11 cells assessed as late apoptotic cells at 10 uM measured after 48 hrs by Annexin V-FITC staining based flow cytometry (reference value: 0.42%); type: functional
MV4-11 [26] = assay: Induction of apoptosis in human MV4-11 cells assessed as late apoptotic cells at 1 uM measured after 48 hrs by Annexin V-FITC staining based flow cytometry (reference value: 0.42%); type: functional
MV4-11 [27] = assay: Induction of apoptosis in human MV4-11 cells assessed as late apoptotic cells at 0.1 uM measured after 48 hrs by Annexin V-FITC staining based flow cytometry (reference value: 0.42%); type: functional
MV4-11 [28] = assay: Induction of apoptosis in human MV4-11 cells assessed as late apoptotic cells at 0.01 uM measured after 48 hrs by Annexin V-FITC staining based flow cytometry (reference value: 0.42%); type: functional
MV4-11 [29] = assay: Induction of apoptosis in human MV4-11 cells assessed as necrotic cells at 10 uM measured after 48 hrs by Annexin V-FITC staining based flow cytometry (reference value: 0.86%); type: functional
MV4-11 [30] = assay: Induction of apoptosis in human MV4-11 cells assessed as necrotic cells at 1 uM measured after 48 hrs by Annexin V-FITC staining based flow cytometry (reference value: 0.86%); type: functional
MV4-11 [31] = assay: Induction of apoptosis in human MV4-11 cells assessed as necrotic cells at 0.1 uM measured after 48 hrs by Annexin V-FITC staining based flow cytometry (reference value: 0.86%); type: functional
MV4-11 [32] = assay: Induction of apoptosis in human MV4-11 cells assessed as necrotic cells at 0.01 uM measured after 48 hrs by Annexin V-FITC staining based flow cytometry (reference value: 0.86%); type: functional

| Activity [2] | Activity [3] | Activity [4] | remaining at 0.5 h [5] [%] | remaining at 4 h [6] [%] | remaining at 24 h, 100 µM [7] [%] | remaining at 24 h, 100 µM [8] [%] | remaining at 24 h, 100 µM [9] [%] | Structure (SMILES) | Kd [1] [nM] | other results |
| --- | --- | --- | --- | --- | --- | --- | --- | --- | --- | --- |
| inactive | inactive | inactive | 90 | 102 | > 99 | > 99 | 90 | CC(=O)NCCC#Cc1cccc(N2CCC(=O)NC2=O)c1C | 630 | – |
| inactive | inactive | inactive | 100 | 88 | > 99 | > 99 | 95 | CCNC(=O)COc1cccc(N2CCC(=O)NC2=O)c1C | 2140 | – |
| inactive | inactive | inactive | 87 | 97 | > 99 | > 99 | 93 | Cc1c(C#CCNC(=O)OC(C)(C)C)cccc1N1CCC(=O)NC1=O | – | – |
| inactive | inactive | inactive | 85 | 81 | > 99 | > 99 | 95 | Cc1c(OCC(=O)N2CCCCC2)cccc1N1CCC(=O)NC1=O | 1100 | Activity (MV4-11 [12]): inactive |

The remaining lines, values behind:

| Structure (SMILES) | Activity [2] | Activity [3] | Activity [4] | remaining at 0.5 h [5] [%] | remaining at 4 h [6] [%] | remaining at 24 h, 100 µM [7] [%] | remaining at 24 h, 100 µM [8] [%] | remaining at 24 h, 100 µM [9] [%] | Kd [1] [nM] | other results |
| --- | --- | --- | --- | --- | --- | --- | --- | --- | --- | --- |
| Cc1c(OCC(=O)OC(C)(C)C)cccc1N1CCC(=O)NC1=O | – | – | – | – | – | – | – | – | 1200 | – |
| CC(C)(C)OC(=O)NCC#Cc1cccc(N2CCC(=O)NC2=O)c1 | – | – | – | – | – | – | – | – | 530 | – |
| Nc1cccc2c1CN(C1CCC(=O)NC1=O)C2=O (stereo not given) [LENALIDOMIDE] | – | – | – | 89 | 62 | > 99 | 39 | – | – | remaining at 2 h, 100 µM [10]: 20% |
| Cc1sc2c(c1C)C(c1ccc(Cl)cc1)=N[C@@H](CC(=O)NC1CCN(C(=O)COc3cccc(N4CCC(=O)N(C)C4=O)c3C)CC1)c1nnc(C)n1-2 | – | – | – | – | – | – | – | – | – | Activity [11]: inactive |
| Cc1ccccc1N1CCC(=O)NC1=O | – | – | – | – | – | – | – | – | 1240 | – |
| Cc1sc2c(c1C)C(c1ccc(Cl)cc1)=N[C@@H](CC(=O)NC1CCN(C(=O)COc3cccc(N4CCC(=O)NC4=O)c3C)CC1)c1nnc(C)n1-2 | – | – | – | – | – | – | – | – | – | Activity (MV4-11 [13]): Active; IC50 (MV4-11 [14]): 1.1 nM; Activity (MV4-11 [15]): Active; Activity (MV4-11 [16]): Active; viability at 10 µM (MV4-11 [17]): 3.88%; viability at 1 µM (MV4-11 [18]): 7.3%; viability at 0.1 µM (MV4-11 [19]): 17.1%; viability at 0.01 µM (MV4-11 [20]): 77.2%; Activity (MV4-11 [21]): 5.77%; Activity (MV4-11 [22]): 0.49%; Activity (MV4-11 [23]): 1.13%; Activity (MV4-11 [24]): 0.32%; Activity (MV4-11 [25]): 88.7%; Activity (MV4-11 [26]): 43.6%; Activity (MV4-11 [27]): 42.3%; Activity (MV4-11 [28]): 13.4%; Activity (MV4-11 [29]): 16.9%; Activity (MV4-11 [30]): 48.7%; Activity (MV4-11 [31]): 39.4%; Activity (MV4-11 [32]): 9.13% |
